Where “and” joins values, the source holds several entries; their conditions need not be identical. Identical values can stand only once.
What was measured:
Rattus norvegicus [1] = test: Effect on the synthesis rate of dopamine (DOPA) accumulation at the dose of 9.7 umol/kg in the rat ventral limbic brain region; assay type: functional, Limbic system
Procedure, shortened: (§1)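 Male Sprague-Dawley rats dosed sc with drug or vehicle at time zero. NSD 1015 (100 mg/kg ip) given 15 min later to block aromatic decarboxylase. Brain DOPA and 5-HTP measured by electrochemical detection with peak integration. Expressed as percent change from NSD 1015 plus saline controls. Control and test groups N = 6 each, compared by unpaired t test.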

Rattus norvegicus [2] = test: Effect on the synthesis rate of 5 HTP accumulation at the dose of 9.7 uM/kg in the rat ventral limbic brain region; assay type: functional, Limbic system; procedure, shortened: as §1
Mus musculus [3] = test: Tested in vivo for the maximum temperature decrease in mouse hypothermia assay.; assay type: functional
Procedure, shortened: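 CF-1 mice (18-22 g, 4 per dose), dosed sc or orally. Rectal temperature measured before dosing and 20 min after. The mean maximum temperature drop (°F) at 20 min after any dose is recorded as an efficacy index.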

Mus musculus [4] = test: In vivo effective dose administered subcutaneously in mouse hypothermia assay.; assay type: functional; details: sc
Procedure, shortened: (§2)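 Charles River CF-1 mice (18-22 g, 4 per dose), housed individually 20 min before testing. Rectal temperature taken before dosing and 20 min after (sc 0.1 mL; oral 0.2 mL by gavage needle). A drop of ≥2 °F counted as positive. Doses started at 30 mg/kg and fell by half-log until 0/4 responded.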

Mus musculus [5] = test: Behavioral time in mouse isolation-induced aggression assay at 35 umol/kg administered perorally (*P<0.05); assay type: functional
Procedure, shortened: (§3)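 Male CF-1 mice. Residents were isolated singly for at least 1 month; group-housed intruders were kept 4-6/cage. Mice weighed 28-30 g at first test. Residents got drug ip or orally in 0.25% methylcellulose or 0.1% citric acid 30 min before an untreated intruder was introduced. Latency to fighting was recorded, capped at 600 s. Dosing was blind, 6/group (vehicle n = 12), Wilcoxon rank sum.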

Mus musculus [6] = test: Behavioral time in mouse isolation-induced aggression assay at 0 umol/kg administered perorally; assay type: functional; procedure, shortened: as §3
Mus musculus [7] = test: Behavioral time in mouse isolation-induced aggression assay at 3.5 umol/kg administered perorally; assay type: functional; procedure, shortened: as §3
Mus musculus [8] = test: Behavioral time in mouse face to face assay at 11 umol/kg administered perorally; assay type: functional
Procedure, shortened: (§4)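 Male CF-1 mice (Charles River, 19-29 g), 8 pairs per dose, dosed sc, ip or orally in 0.25% methylcellulose or 0.1% citric acid; 30 min absorption housed with familiar partner. Pairs from different home cages placed in small litter-floored cage; face-to-face interaction duration scored visually for 3 min. Wilcoxon rank sum (two-tailed) vs daily control, p < 0.05.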

Mus musculus [9] = test: Behavioral time in mouse face to face assay at 3.5 umol/kg administered perorally; assay type: functional; procedure, shortened: as §4
Mus musculus [10] = test: Behavioral time in mouse face to face assay at 35 umol/kg administered perorally; assay type: functional; procedure, shortened: as §4
Mus musculus [11] = test: Behavioral time in mouse isolation-induced aggression assay at 3.5 umol/kg administered intraperitoneally (*P<0.05); assay type: functional; procedure, shortened: as §3
Mus musculus [12] = test: Behavioral time in mouse face to face assay at 0 umol/kg administered perorally; assay type: functional; procedure, shortened: as §4
Mus musculus [13] = test: (§5) Behavioral time in mouse isolation-induced aggression assay at 0 umol/kg administered intraperitoneally; assay type: functional; procedure, shortened: as §3
Mus musculus [14] = test: Behavioral time in mouse isolation-induced aggression assay at 11 umol/kg administered perorally; assay type: functional; procedure, shortened: as §3
Mus musculus [15] = test: Tested in vivo for the effective dose administered orally in mouse hypothermia assay; assay type: functional; details: po; procedure, shortened: as §2
Mus musculus [16] = test: Behavioral time in mouse isolation-induced aggression assay at 11 umol/kg administered intraperitoneally (*P<0.05); assay type: functional; procedure, shortened: as §3
Felis catus [17] = organism: Felis catus; test: Maximum decrease observed; assay type: functional; set-up: unit not given here
Mus musculus [18] = test: Behavioral time in mouse face to face assay at 0 umol/kg administered intraperitoneally; assay type: functional; procedure, shortened: as §4
Felis catus [19] = test: Maximum decrease observed following 1 mg/kg dose; assay type: functional
Felis catus [20] = organism: Felis catus; test: Dose at which the SND has been reduced to 50% of the pretreatment value; assay type: functional
Procedure, shortened: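 Adult cats (2.5-4.0 kg), ketamine 11 mg/kg im then chloralose 80 mg/kg iv, ventilated, gallamine-paralyzed, rectal temperature 37-38 °C. Sympathetic nerve discharge quantified by cumulative integration. Cumulative iv doses were given at 20-min intervals. Value is the dose reducing discharge to 50% of pretreatment.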

Rattus norvegicus [21] = test: Effect on the synthesis rate of 5 HTP accumulation at 3.4 umol/kg in the rat ventral limbic brain region; assay type: functional, Limbic system; procedure, shortened: as §1
Felis catus [22] = test: Dose on arterial blood pressure (BP) in anesthetized cat; assay type: functional
Procedure, shortened: (§6)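 Adult cats (2.5-4.0 kg) anesthetized with ketamine 11 mg/kg im, then chloralose 80 mg/kg iv. Femoral artery cannulated for blood pressure, femoral vein for drug. Ventilated, paralyzed with gallamine 4 mg/kg iv, rectal temperature held at 37-38 °C. Cumulative iv doses given at 20-min intervals. Maximum decrease reported following a 1 mg/kg iv dose.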

Rattus norvegicus [23] = test: Effect on the synthesis rate of dopamine (DOPA) accumulation at the dose of 68 umol/kg in the rat ventral limbic brain region; assay type: functional, Limbic system; procedure, shortened: as §1
Rattus norvegicus [24] = test: Effect on the synthesis rate of dopamine (DOPA) accumulation at 3.4 umol/kg in the rat ventral limbic brain region; assay type: functional, Limbic system; procedure, shortened: as §1
Rattus norvegicus [25] = test: Effect on the synthesis rate of 5 HTP accumulation at 68 umol/kg in the rat ventral limbic brain region; assay type: functional, Limbic system; procedure, shortened: as §1
Rattus norvegicus [26] = test: Effect on the synthesis rate of 5 HTP accumulation at the dose of 10 umol/kg in the rat ventral limbic brain region; assay type: functional, Limbic system; procedure, shortened: as §1
Rattus norvegicus [27] = test: Effect on the synthesis rate of dopamine (DOPA) accumulation at the dose of 10 umol/kg in the rat ventral limbic brain region; assay type: functional, Limbic system; procedure, shortened: as §1
Mus musculus [28] = test: Behavioral time in mouse isolation-induced aggression assay at 10 umol/kg administered intraperitoneally (*P<0.05); assay type: functional; procedure, shortened: as §3
Mus musculus [29] = test: Behavioral time in mouse face to face assay at 33 umol/kg administered perorally (*P<0.05); assay type: functional; procedure, shortened: as §4
Mus musculus [30] = test: Behavioral time in mouse isolation-induced aggression assay at 10 umol/kg administered perorally (*P<0.05); assay type: functional; procedure, shortened: as §3
Mus musculus [31] = test: Behavioral time in mouse isolation-induced aggression assay at 33 umol/kg administered perorally (*P<0.05); assay type: functional; procedure, shortened: as §3
Mus musculus [32] = test: as §5; assay type: functional; remark: listed apart in the source
Procedure, shortened: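 Isolated male CF-1 resident mice, housed singly ≥1 month and weighing 28-30 g at testing, were dosed ip or orally in 0.25% methylcellulose or 0.1% citric acid. Dosing was blind, 6 per group (n=12 vehicle). After 30 min an untreated group-housed intruder was introduced. Latency to fighting was recorded, capped at 600 s. Residents rested ≥3 days before reuse. Wilcoxon rank sum.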

Mus musculus [33] = test: Behavioral time in mouse face to face assay at 0.3 umol/kg administered perorally (*P<0.05); assay type: functional; procedure, shortened: as §4
Mus musculus [34] = test: Behavioral time in mouse face to face assay at 0.03 umol/kg administered perorally; assay type: functional; procedure, shortened: as §4
Mus musculus [35] = test: Behavioral time in mouse isolation-induced aggression assay at 0 umol/kg administered perorally (*P<0.05); assay type: functional; procedure, shortened: as §3
Mus musculus [36] = test: Behavioral time in mouse face to face assay at 3.3 umol/kg administered perorally (*P<0.05); assay type: functional; procedure, shortened: as §4
Mus musculus [37] = test: Behavioral time in mouse face to face assay at 3.2 umol/kg administered; assay type: functional; procedure, shortened: as §4
Mus musculus [38] = test: Behavioral time in mouse isolation-induced aggression assay 32 umol/kg administered peritoneally; assay type: functional; details: in the assay text read “administered orally” for “administered peritoneally”; procedure, shortened: as §3
Mus musculus [39] = test: Behavioral time in mouse face to face assay at 0.3 umol/kg administered; assay type: functional; procedure, shortened: as §4
Mus musculus [40] = test: Behavioral time in mouse isolation-induced aggression assay 0 umol/kg administered peritoneally; assay type: functional; details: in the assay text read “administered orally” for “administered peritoneally”; procedure, shortened: as §3
Mus musculus [41] = test: Behavioral time in mouse face to face assay at 32 umol/kg administered; assay type: functional; procedure, shortened: as §4
Mus musculus [42] = test: Behavioral time in mouse face to face assay at 0 umol/kg administered; assay type: functional; procedure, shortened: as §4
Felis catus [43] = test: Maximum decrease on arterial blood pressure at 1 mg/kg; assay type: functional; procedure, shortened: as §6
Rattus norvegicus [44] = test: Effect on the synthesis rate of 5 HTP accumulation at the dose of 3.5 umol/kg in the rat ventral limbic brain region; assay type: functional, Limbic system; procedure, shortened: as §1
Mus musculus [45] = test: Behavioral time in mouse face to face assay at 36 umol/kg administered subcutaneously; assay type: functional; procedure, shortened: as §4
Rattus norvegicus [46] = test: Effect on the synthesis rate of dopamine (DOPA) accumulation at the dose of 3.5 uM/kg in the rat ventral limbic brain region; assay type: functional, Limbic system; procedure, shortened: as §1
Mus musculus [47] = test: Behavioral time in mouse face to face assay at 3.5 umol/kg administered subcutaneously; assay type: functional; procedure, shortened: as §4
Mus musculus [48] = test: Behavioral time in mouse face to face assay at 0.4 umol/kg administered subcutaneously; assay type: functional; procedure, shortened: as §4
Mus musculus [49] = test: Behavioral time in mouse face to face assay at 0 umol/kg administered subcutaneously; assay type: functional; procedure, shortened: as §4

## CCCN[C@@H]1CCc2cccc(OC)c2[C@@H]1CC1CC1
Rattus norvegicus [1]
  Change: 5%
Rattus norvegicus [2]
  Change: -25.8%
Mus musculus [3]
  TMP.decrease: 7.4 degrees F
Mus musculus [4]
  ED50: 31 µmol/kg

## CCCN[C@@H]1CCc2cccc(O)c2[C@@H]1CCC
Mus musculus [5]
  Time: 54 s
Mus musculus [6]
  Time: 11 s
Mus musculus [7]
  Time: 28 s
Mus musculus [3]
  TMP.decrease: 10.4 degrees F and 7.5 degrees F
Mus musculus [8]
  Time: 1.3 s
Mus musculus [9]
  Time: 1.1 s
Mus musculus [10]
  Time: 1.1 s
Mus musculus [11]
  Time: 97 s
Mus musculus [12]
  Time: 1.1 s
Mus musculus [13]
  Time: 8 s
Mus musculus [14]
  Time: 146 s
Mus musculus [15]
  ED50: 46 µmol/kg
Mus musculus [16]
  Time: 125 s
Mus musculus [4]
  ED50: 6.1 µmol/kg

## C=CC[C@@H]1c2c(cccc2OC)CC[C@H]1NCCC (relative stereo)
Felis catus [17]
  Max decrease: 16
Mus musculus [18]
  Time: 0.4 s
Felis catus [19]
  Max decrease: 66
Felis catus [20]
  ED50: 1.35 µmol/kg
Mus musculus [3]
  TMP.decrease: 10.2 degrees F and 5.8 degrees F
Rattus norvegicus [21]
  Change: -6.9%
Felis catus [22]
  BP: 71%
Rattus norvegicus [23]
  Change: 8.1%
Rattus norvegicus [24]
  Change: -4.3%
Mus musculus [15]
  ED50: 59 µmol/kg
Rattus norvegicus [25]
  Change: -16%
Mus musculus [4]
  ED50: 14 µmol/kg

## C=CC[C@@H]1c2cccc(OC)c2CC[C@H]1NCCC (relative stereo)
Rattus norvegicus [26]
  Change: 2.7%
Rattus norvegicus [27]
  Change: -15%

## CCCN(C)[C@@H]1CCc2cccc(OC)c2[C@@H]1CO
Mus musculus [28]
  Time: 329 s
Mus musculus [29]
  Time: 2.1 s
Mus musculus [30]
  Time: 125 s
Mus musculus [3]
  TMP.decrease: 9.1 degrees F and 5 degrees F
Mus musculus [31]
  Time: 269 s
Mus musculus [32]
  Time: 6 s
Mus musculus [12]
  Time: 1.1 s
Mus musculus [33]
  Time: 2 s
Mus musculus [34]
  Time: 1.7 s
Mus musculus [15]
  ED50: 32 µmol/kg
Mus musculus [35]
  Time: 43 s
Mus musculus [4]
  ED50: 5.7 µmol/kg
Mus musculus [36]
  Time: 1.7 s

## C=CCN[C@@H]1CCc2cccc(OC)c2[C@@H]1C(=O)OC
Mus musculus [37]
  Time: 1.1 s
Mus musculus [38]
  Time: 120 s
Mus musculus [39]
  Time: 1 s
Mus musculus [40]
  Time: 56 s
Mus musculus [41]
  Time: 0.8 s
Mus musculus [42]
  Time: 0.7 s

## C=CC[C@H]1c2c(O)cccc2CC[C@H]1NCCC
Felis catus [17]
  Max decrease: 10
Felis catus [43]
  Max decrease: 55
Rattus norvegicus [44]
  Change: -53%
Felis catus [20]
  ED50: 0.09 µmol/kg
Mus musculus [3]
  TMP.decrease: 9.5 degrees F and 6.9 degrees F
Mus musculus [45]
  Time: 3.8 s
Rattus norvegicus [46]
  Change: 14%
Mus musculus [47]
  Time: 3.9 s
Felis catus [22]
  BP: 77%
Mus musculus [48]
  Time: 2.9 s
Mus musculus [15]
  ED50: 61 µmol/kg
Mus musculus [49]
  Time: 2.8 s
Mus musculus [4]
  ED50: 1.1 µmol/kg

Source: ChEMBL document CHEMBL1126613, “Centrally acting serotonergic agents. Synthesis and structure-activity relationships of C-1- or C-3-substituted derivatives of 8-hydroxy-2-(di-n-propylamino)tetralin” (J Med Chem, 1993)
